In publication PMC6988732 (The Biochemical journal, 2013):
Changes are numbered by the printed parent chain. Values joined by “and” are separate entries in the source; they are usually repeats but may differ in a detail not shown here. Equal values may be shown once. Read-outs that look alike come from different tables or passages of the source.

Key:
PKCδC1B = details: cited from earlier work
PKCθC1B T243A = target: T1, PKCθC1B T243A (Mus musculus, UniProt Q02111, T243A); experiment: [3H]PDBu binding assay
T1 sequence (Q02111 232-281 T243A): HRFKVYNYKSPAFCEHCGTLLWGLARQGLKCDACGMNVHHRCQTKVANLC
Outline: (§1)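 GST-cleaved mouse PKCθ C1B (residues 232–281), E. coli-expressed, affinity/gel-filtration purified. PEG-precipitation [3H]PDBu binding; Kd from saturable plus linear non-specific fit. Ki: [3H]PDBu at 2–5-fold each construct's Kd, DOG or SAG 1–100000 nM, dried from chloroform with phospholipid, sonicated. PS dependence: total phospholipid 100 μg/ml, PS 0–100%, remainder PC, relative to 100% PS. Means ± S.E.M., three independent experiments.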

PKCθC1B L255G = target: T2, PKCθC1B L255G (Mus musculus, UniProt Q02111, L255G); experiment: [3H]PDBu binding assay
T2 sequence (Q02111 232-281 L255G): T1 sequence (Q02111 232-281 T243A) with A12T, L24G
Outline: as §1

PKCθC1B Q258G = target: T3, PKCθC1B Q258G (Mus musculus, UniProt Q02111, Q258G); experiment: [3H]PDBu binding assay
T3 sequence (Q02111 232-281 Q258G): T1 sequence (Q02111 232-281 T243A) with A12T, Q27G
Outline: as §1

PKCθC1B Y239A = target: T4, PKCθC1B Y239A (Mus musculus, UniProt Q02111, Y239A); experiment: [3H]PDBu binding assay
T4 sequence (Q02111 232-281 Y239A): T1 sequence (Q02111 232-281 T243A) with Y8A, A12T
Outline: as §1

PKCδC1B W252K = details: cited from earlier work
PKCδC1B L250D = details: in the presence or absence of PS; cited from earlier work
PKCδC1B L250R = details: cited from earlier work
PKCδC1B W252G = details: PKCδC1B mutant homologous to W253G; ref Supplementary Table S1; cited from earlier work
PKCδC1B L254G = details: PKCδC1B mutant homologous to L255G; ref Supplementary Table S1; cited from earlier work
PKCθC1B W253G = target: T5, PKCθC1B W253G (Mus musculus, UniProt Q02111, W253G); experiment: [3H]PDBu binding assay
T5 sequence (Q02111 232-281 W253G): T1 sequence (Q02111 232-281 T243A) with A12T, W22G

PKCδC1B L255D = details: in the presence or absence of PS; cited from earlier work
PKCδC1B L250K = details: cited from earlier work
PKCθC1B wild-type = target: T6, PKCθC1B wild-type (Mus musculus, UniProt Q02111); experiment: [3H]PDBu binding assay
T6 sequence (Q02111 232-281): T1 sequence (Q02111 232-281 T243A) with A12T
Outline: as §1

PKCδC1B Y238G = details: PKCδC1B mutant homologous to Y239A; ref Supplementary Table S1; cited from earlier work
PKCδC1B L255K = details: cited from earlier work

In the case of `CCCC(=O)O[C@@H]1[C@@H](C)[C@@]2(O)[C@@H](C=C(CO)C[C@]3(O)C(=O)C(C)=C[C@@H]23)[C@@H]2C(C)(C)[C@]12OC(=O)CCC` [PDBu, phorbol 12,13-dibutyrate], the “activity at 50% PS” value (PKCδC1B) is given as “approximately 100%”, the “PDBu binding at 50% PS relative to the level at 100% PS” value (PKCθC1B T243A; PS/PC mixture, total phospholipid 100 μg/ml, T243A) is given as 98.2% and the “reduction in binding affinity compared with the wild-type” value (“reduction in binding affinity” below) (PKCθC1B T243A; T243A vs wild-type PKCθC1B (Kd for PDBu, Ki for DOG/SAG)) is given as 1.64 fold. For the same compound, the Kd (PKCθC1B T243A; read-out: PDBu Kd, PKCθ C1B T243A, mean ± S.E.M.) was 0.64 ± 0.06 nM, the “reduction in binding affinity” value (PKCθC1B L255G; L255G vs wild-type PKCθC1B (Kd for PDBu, Ki for DOG/SAG)) was 11.4 fold and 11 fold and the “PDBu binding at 50% PS relative to the level at 100% PS” value (PKCθC1B L255G; PS/PC mixture, total phospholipid 100 μg/ml, L255G) was 92.8%. The “PS percentage giving maximal [3H]PDBu binding” value (PKCθC1B L255G; PS/PC mixtures, L255G, decrease at 100% PS) was 50–75%, the Kd (PKCθC1B L255G; read-out: PDBu Kd, PKCθ C1B L255G, mean ± S.E.M.) was 4.44 ± 0.56 nM and the “PDBu binding at 50% PS relative to the level at 100% PS” value (PKCθC1B Q258G; PS/PC mixture, total phospholipid 100 μg/ml, Q258G) was 85.7%. The “reduction in binding affinity” value (PKCθC1B Q258G; Q258G vs wild-type PKCθC1B (Kd for PDBu, Ki for DOG/SAG)) was 1720 fold, the Kd (PKCθC1B Q258G; read-out: PDBu Kd, PKCθ C1B Q258G, mean ± S.E.M.) was 670 ± 150 nM and the “PDBu binding at 50% PS relative to the level at 100% PS” value (PKCθC1B Y239A; PS/PC mixture, total phospholipid 100 μg/ml, Y239A) was 130.7%. For the same compound, the “PS percentage giving maximal [3H]PDBu binding” value (PKCθC1B Y239A; PS/PC mixtures, Y239A, decrease at 100% PS) was 50–75%, the “reduction in binding affinity” value (PKCθC1B Y239A; Y239A vs wild-type PKCθC1B (Kd for PDBu, Ki for DOG/SAG)) was 8.51 fold and 9 fold and the Kd (PKCθC1B Y239A; read-out: PDBu Kd, PKCθ C1B Y239A, mean ± S.E.M.) was 3.32 ± 0.34 nM. For the same compound, the “activity at 50% PS as percent of the maximum activity” value (PKCδC1B W252K; 50% PS) was “approximately 55%”, the “binding affinity compared with the wild-type” value (PKCδC1B W252K; in the absence of the PS) was “remained almost the same” and the “effect on PDBu binding compared with the wild-type” value (PKCδC1B W252K; in the presence of PS) was 3 fold. The “effect of mutation on strong binding of PDBu” value (PKCδC1B L250D) was “completely abolished”, the “reduction in PDBu binding” value (PKCδC1B L250R; in the absence of lipid) was 6.6 fold and the “reduction in PDBu binding” value (PKCδC1B L250R; in the presence of lipid) was 340 fold. For the same compound, the “reduction in affinity for PDBu compared with the wild-type” value (PKCδC1B W252G) was 31 fold, the “reduction in affinity for PDBu compared with the wild-type” value (PKCδC1B L254G) was over 1000 fold and the “PDBu binding at 50% PS relative to the level at 100% PS” value (PKCθC1B W253G; PS/PC mixture, total phospholipid 100 μg/ml, W253G) was 59.3%. For the same compound, the “reduction in binding affinity” value (PKCθC1B W253G; W253G vs wild-type PKCθC1B (Kd for PDBu, Ki for DOG/SAG)) was 7.56 fold and 8 fold, the Kd (PKCθC1B W253G; read-out: PDBu Kd, PKCθ C1B W253G, mean ± S.E.M.) was 2.95 ± 0.19 nM and the “effect of mutation on strong binding of PDBu” value (PKCδC1B L255D) was “completely abolished”. The “binding affinity compared with the wild-type” value (PKCδC1B L250K; in the absence of the PS) was “remained almost the same”, the “effect on PDBu binding compared with the wild-type” value (PKCδC1B L250K; in the presence of PS) was 3 fold and the “[3H]PDBu binding at 5% PS” value (PKCθC1B wild-type; 5% PS in PS/PC, relative to binding at 100% PS) was “Approximately 30%”. The “[3H]PDBu binding in 100% PC” value (PKCθC1B wild-type; 100% PC (0% PS)) was “essentially no binding”, the “PDBu binding at 50% PS relative to the level at 100% PS” value (PKCθC1B wild-type; PS/PC mixture, total phospholipid 100 μg/ml, PKCθC1B) was 90.5% and the Kd (PKCθC1B wild-type; read-out: PDBu Kd, PKCθ C1B WT, mean ± S.E.M. of triplicate independent experiments) was 0.39 ± 0.2 nM. For the same compound, the “reduction in the binding affinity compared with the wild-type” value (PKCδC1B Y238G) was 60 fold, the “reduction in PDBu binding” value (PKCδC1B L255K; in the absence of lipid) was 2.9 fold and the “reduction in PDBu binding” value (PKCδC1B L255K; in the presence of lipid) was 250 fold.
